Values after ≈ are worked out from the molar mass of the structure shown.
How the values were obtained:
[1] = system: Candida albicans; test: In vitro antimicrobial activity against Candida albicans (24); assay type: functional
Procedure, shortened: (§1)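 Candida: broth microdilution MIC in phosphate-buffered Yeast Nitrogen Base broth with glucose (1% w/v) and L-asparagine (0.15% w/v); inoculum about 10^4 cfu/mL; 37 °C, 20–24 h.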

[2] = system: Staphylococcus aureus; test: In vitro antimicrobial activity against Staphylococcus aureus L165; assay type: functional
Procedure, shortened: (§2)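 Broth microdilution MIC in Oxoid Iso-Sensitest broth; inoculum about 10^4 cfu/mL; 37 °C for 20–24 h.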

[3] = system: Proteus vulgaris; test: In vitro antimicrobial activity against Proteus vulgaris ATCC881; assay type: functional; procedure, shortened: as §2
[4] = system: Bacteroides fragilis; test: In vitro antimicrobial activity against Bacteroides fragilis ATCC 25285; assay type: functional
Procedure, shortened: (§3)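 Anaerobe MIC by broth microdilution in Wilkins-Chalgren broth; inoculum 5 × 10^5 cfu/mL; 37 °C.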

[5] = system: Trichomonas vaginalis; test: Antimicrobial activity against Trichomonas vaginalis; assay type: functional
Procedure, shortened: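 Broth microdilution in Trichomonas Culture Medium Base plus 10% horse serum; about 10^5 cells/mL; 48 h at 37 °C under N2-CO2-H2; MIC read by microscopy for viable (motile) protozoa.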

[6] = system: Candida tropicalis; test: In vitro antimicrobial activity against Candida tropicalis; assay type: functional; procedure, shortened: as §1
[7] = system: Gardnerella vaginalis; test: In vitro antimicrobial activity against Gardnerella vaginalis (MIC90); assay type: functional
Procedure, shortened: (§4)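 Agar dilution MIC in Casman medium with 5% (v/v) whole and 0.15% (v/v) lysed rabbit blood; inoculum about 10^5 cfu; 48 h at 37 °C under N2-CO2-H2 (80:10:10).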

[8] = system: Enterococcus faecalis; test: In vitro antimicrobial activity against Enterococcus faecalis ATCC 7080; assay type: functional; procedure, shortened: as §2
[9] = system: Streptococcus pneumoniae; test: In vitro antimicrobial activity against Streptococcus pneumoniae L44; assay type: functional
Procedure, shortened: (§5)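 Streptococci: broth microdilution MIC in Todd Hewitt broth; inoculum about 10^4 cfu/mL; 37 °C, 20–24 h.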

[10] = system: Neisseria gonorrhoeae; test: In vitro antimicrobial activity against Neisseria gonorrhoeae L997; assay type: functional
Procedure, shortened: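 Broth microdilution MIC in GC Base broth plus 1% (v/v) IsoVitaleX; inoculum about 10^4 cfu/mL; 37 °C.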

[11] = system: Staphylococcus aureus; test: In viro antimicrobial activity against Staphylococcus aureus L165 10 x e+6 cfu/ml; assay type: functional
Procedure, shortened: (§6)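 Broth microdilution MIC against S. aureus L165 in Iso-Sensitest broth, 37 °C, 20–24 h.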

[12] = system: Cutibacterium acnes; test: In vitro antimicrobial activity against Propionibacterium acnes ATCC 6919; assay type: functional; procedure, shortened: as §3
[13] = system: Escherichia coli; test: In vitro antimicrobial activity against Escherichia coli L47; assay type: functional; procedure, shortened: as §2
[14] = system: Staphylococcus haemolyticus; test: In vitro antimicrobial activity against Staphylococcus haemolyticus L602; assay type: functional; procedure, shortened: as §2
[15] = system: Staphylococcus epidermidis; test: In vitro antimicrobial activity against Staphylococcus epidermidis ATCC 12228; assay type: functional; procedure, shortened: as §2
[16] = system: Candida albicans; test: In vitro antimicrobial activity against Candida albicans L145; assay type: functional; procedure, shortened: as §1
[17] = system: Streptococcus pyogenes; test: In vitro antimicrobial activity against Streptococcus pyogenes L49; assay type: functional; procedure, shortened: as §5
[18] = system: Candida; test: Minimum inhibition concentration for 90% inhibition against Candida species; assay type: functional; procedure, shortened: as §1
[19] = system: Gardnerella vaginalis; test: In vitro antimicrobial activity against Gardnerella vaginalis (MIC50); assay type: functional; procedure, shortened: as §4
[20] = system: Candida; test: Minimum inhibition concentration for 50% inhibition against Candida species; assay type: functional; procedure, shortened: as §1
[21] = system: Nakaseomyces glabratus; test: In vitro antimicrobial activity against Candida glabrata (1); assay type: functional; procedure, shortened: as §1
[22] = system: Staphylococcus aureus; test: In vitro antimicrobial activity against Staphylococcus aureus L1 65 30% bovine serum; assay type: functional; procedure, shortened: as §6
[23] = system: Pseudomonas aeruginosa; test: In vitro antimicrobial activity against Pseudomonas aeruginosa ATCC 10145; assay type: functional; procedure, shortened: as §2
[24] = system: Haemophilus influenzae; test: In vitro antimicrobial activity against Haemophilus influenza ATCC 19418; assay type: functional
Procedure, shortened: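 Broth microdilution MIC in Brain Heart Infusion broth plus 1% (v/v) supplement C; inoculum about 10^4 cfu/mL; 37 °C.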

[25] = system: Candida albicans; test: Candida albicans L145; assay type: functional; procedure, shortened: as §1
[26] = system: Staphylococcus aureus; test: In vitro antimicrobial activity against Staphylococcus aureus L165 30% bovine serum; assay type: functional; procedure, shortened: as §6
[27] = system: Trichophyton benhamiae; test: In vitro antimicrobial activity against Trichophyton mentagrophytes L364; assay type: functional, Arthroderma benhamiae
Procedure, shortened: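 Broth microdilution MIC in YM broth; inoculum 1% (v/v) suspension of mycelia and conidia; 30 °C for 72 h.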

SMILES: COC(=O)c1cc2cc3c(c(O)c2c(=O)o1)OC1(CC2=C(O1)C(=O)c1c(O)c(N)cc(O)c1C2=O)CC3O (stereo not drawn)
- MIC [1]: 2 µg/mL (≈ 3.82 µM)
- MIC [2]: 0.03 µg/mL (≈ 0.0573 µM)
- MIC [3]: > 128 µg/mL
- MIC [4]: 0.06 µg/mL (≈ 0.115 µM)
- MIC [5]: 0.5 µg/mL (≈ 0.955 µM)
- MIC [6]: 128 µg/mL (≈ 245 µM)
- MIC90 [7]: 0.06 µg/mL (≈ 0.115 µM)
- MIC [8]: 0.06 µg/mL (≈ 0.115 µM)
- MIC [9]: 0.016 µg/mL (≈ 0.0306 µM)
- MIC [10]: 0.03 µg/mL (≈ 0.0573 µM)
- MIC [11]: 0.06 µg/mL (≈ 0.115 µM)
- MIC [12]: 0.008 µg/mL (≈ 0.0153 µM)
- MIC [13]: > 128 µg/mL
- MIC [14]: 0.06 µg/mL (≈ 0.115 µM)
- MIC [15]: 0.03 µg/mL (≈ 0.0573 µM)
- MIC [16]: 32 µg/mL (≈ 61.1 µM)
- MIC [17]: 0.03 µg/mL (≈ 0.0573 µM)
- MIC90 [18]: 128 µg/mL (≈ 245 µM)
- MIC50 [19]: 0.06 µg/mL (≈ 0.115 µM)
- MIC50 [20]: 64 µg/mL (≈ 122 µM)
- MIC [21]: 32 µg/mL (≈ 61.1 µM)
- MIC [22]: 1 µg/mL (≈ 1.91 µM)
- MIC [23]: > 128 µg/mL
- MIC [24]: 0.06 µg/mL (≈ 0.115 µM)

SMILES: COC(=O)c1cc2cc3c(c(O)c2c(=O)o1)OC1(CC2=C(O1)C(=O)c1c(O)c(NCCO)cc(O)c1C2=O)CC3O (stereo not drawn)
- MIC [2]: 0.06 µg/mL (≈ 0.106 µM)
- MIC [3]: > 128 µg/mL
- MIC [4]: 0.13 µg/mL (≈ 0.229 µM)
- MIC [8]: 0.06 µg/mL (≈ 0.106 µM)
- MIC [25]: > 128 µg/mL
- MIC [9]: 0.016 µg/mL (≈ 0.0282 µM)
- MIC [10]: 0.03 µg/mL (≈ 0.0529 µM)
- MIC [11]: 0.13 µg/mL (≈ 0.229 µM)
- MIC [12]: 0.004 µg/mL (≈ 0.00705 µM)
- MIC [13]: > 128 µg/mL
- MIC [14]: 0.13 µg/mL (≈ 0.229 µM)
- MIC [15]: 0.06 µg/mL (≈ 0.106 µM)
- MIC [17]: 0.03 µg/mL (≈ 0.0529 µM)
- MIC [22]: 1 µg/mL (≈ 1.76 µM)
- MIC [23]: > 128 µg/mL
- MIC [24]: 0.06 µg/mL (≈ 0.106 µM)

SMILES: Cc1ncc([N+](=O)[O-])n1CCO [METRONIDAZOLE]
- MIC [5]: 0.25 µg/mL (≈ 1.46 µM)

SMILES: COC(=O)c1cc2cc3c(c(O)c2c(=O)o1)OC1(CC2=C(O1)C(=O)c1c(O)c(NCc4ccccc4)cc(O)c1C2=O)CC3O (stereo not drawn)
- MIC [2]: 0.5 µg/mL (≈ 0.815 µM)
- MIC [3]: > 128 µg/mL
- MIC [26]: 32 µg/mL (≈ 52.2 µM)
- MIC [8]: 4 µg/mL (≈ 6.52 µM)
- MIC [9]: 0.06 µg/mL (≈ 0.0978 µM)
- MIC [10]: 0.25 µg/mL (≈ 0.407 µM)
- MIC [11]: 1 µg/mL (≈ 1.63 µM)
- MIC [13]: > 128 µg/mL
- MIC [14]: 0.13 µg/mL (≈ 0.212 µM)
- MIC [15]: 0.13 µg/mL (≈ 0.212 µM)
- MIC [16]: > 128 µg/mL
- MIC [17]: 1 µg/mL (≈ 1.63 µM)
- MIC [23]: > 128 µg/mL
- MIC [24]: 2 µg/mL (≈ 3.26 µM)

SMILES: COC(=O)c1cc2cc3c(c(O)c2c(=O)o1)OC1(CC2=C(O1)C(=O)c1c(O)c(NCCN(C)C)cc(O)c1C2=O)CC3O (stereo not drawn)
- MIC [2]: 0.13 µg/mL (≈ 0.219 µM)
- MIC [3]: 128 µg/mL (≈ 215 µM)
- MIC [4]: 0.5 µg/mL (≈ 0.841 µM)
- MIC [26]: 0.25 µg/mL (≈ 0.421 µM)
- MIC [9]: 0.06 µg/mL (≈ 0.101 µM)
- MIC [11]: 0.13 µg/mL (≈ 0.219 µM)
- MIC [12]: 0.06 µg/mL (≈ 0.101 µM)
- MIC [13]: 16 µg/mL (≈ 26.9 µM)
- MIC [14]: 0.5 µg/mL (≈ 0.841 µM)
- MIC [27]: 128 µg/mL (≈ 215 µM)
- MIC [16]: 64 µg/mL (≈ 108 µM)
- MIC [23]: 128 µg/mL (≈ 215 µM)

SMILES: COC(=O)c1cc2cc3c(c(O)c2c(=O)o1)OC1(CC2=C(O1)C(=O)c1c(O)c(NCCNC(=O)OC(C)(C)C)cc(O)c1C2=O)CC3O (stereo not drawn)
- MIC [2]: 0.13 µg/mL (≈ 0.195 µM)
- MIC [3]: > 128 µg/mL
- MIC [4]: 0.5 µg/mL (≈ 0.75 µM)
- MIC [8]: 0.13 µg/mL (≈ 0.195 µM)
- MIC [9]: 0.06 µg/mL (≈ 0.09 µM)
- MIC [10]: 0.13 µg/mL (≈ 0.195 µM)
- MIC [11]: 0.13 µg/mL (≈ 0.195 µM)
- MIC [12]: 0.016 µg/mL (≈ 0.024 µM)
- MIC [13]: > 128 µg/mL
- MIC [14]: 0.06 µg/mL (≈ 0.09 µM)
- MIC [15]: 0.06 µg/mL (≈ 0.09 µM)
- MIC [16]: > 128 µg/mL
- MIC [17]: 0.13 µg/mL (≈ 0.195 µM)
- MIC [22]: 2 µg/mL (≈ 3 µM)
- MIC [23]: > 128 µg/mL
- MIC [24]: 1 µg/mL (≈ 1.5 µM)
